Holding throughout (assay type): functional
Experiment [1] deals with Rattus norvegicus. Briefly: Serum LH releasing potency in vivo after intraperitoneal administration in rats at 10 h. The gist of the method:
(§1)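 Blood was drawn by cardiac puncture under light ether anaesthesia at each time point. Serum LH was measured by double-antibody RIA against the LH-RP-3 reference, with three dilutions per serum. Values are mean ± SEM of five rats per group; the experiment was repeated twice more.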

Experiment [2] deals with Rattus norvegicus. Briefly: Serum LH releasing potency in vivo after intraperitoneal administration in rats at 24 h. The gist of the method:
as §1

Experiment [3] has as its system Rattus norvegicus. Briefly: Serum LH releasing potency in vivo after intraperitoneal administration in rats at 3 h. The gist of the method:
as §1

Experiment [4] concerns Rattus norvegicus. Briefly: Serum LH releasing potency in vivo after intraperitoneal administration in rats at 6 h. The gist of the method: as §1
For experiment [5], the system named is Rattus norvegicus. Briefly: Serum LH releasing potency in vivo after intraperitoneal administration in rats at 0 h. The gist of the method: as §1
For experiment [6], the system named is Rattus norvegicus. Briefly: Serum LH releasing potency in vivo after intraperitoneal administration in rats at 1.5 h. The gist of the method:
as §1

Experiment [7] is filed under the species Rattus norvegicus. As to the kind of experiment: LH releasing activity in rat. The method in brief: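 Fifteen-week-old female Wistar-derived rats (220–250 g), given 2 nmol/rat ip in 0.5 mL PBS. Blood drawn by cardiac puncture under light ether anesthesia at set times (1.5–24 h). Serum LH measured by double-antibody RIA at three dilutions per sample. Five rats per group; mean ± SEM.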

Structures are written as SMILES.

This note sets out measurements from ChEMBL document CHEMBL1145079, “Receptor-mediated targeting of a photosensitizer by its conjugation to gonadotropin-releasing hormone analogues” (J Med Chem, 2003).

As to `CC(C)C[C@H](NC(=O)[C@H](CCCCN)NC(=O)[C@H](Cc1ccc(O)cc1)NC(=O)[C@H](CO)NC(=O)[C@H](Cc1c[nH]c2ccccc12)NC(=O)[C@H](Cc1c[nH]cn1)NC(=O)[C@@H]1CCC(=O)N1)C(=O)N[C@@H](CCCN=C(N)N)C(=O)N1CCC[C@H]1C(=O)NCC(N)=O`, the Activity in experiment [1] was determined as 1.12 ng/mL; in experiment [2], 0.34 ng/mL; in experiment [3], 21.92 ng/mL; in experiment [4], 2.94 ng/mL; in experiment [5], 0.53 ng/mL; in experiment [6], 72.5 ng/mL.

In the case of `C=CC1=C(C)c2cc3[nH]c(cc4nc(cc5[nH]c(cc1n2)c(C)c5CCC(=O)O)C(CCC(=O)NCCCC[C@@H](NC(=O)[C@H](Cc1ccc(O)cc1)NC(=O)[C@H](CO)NC(=O)[C@@H](Cc1c[nH]c2ccccc12)NC(=O)[C@@H](Cc1ccccc1)NC(=O)[C@H]1CCC(=O)N1)C(=O)N[C@@H](CC(C)C)C(=O)N[C@@H](CCCN=C(N)N)C(=O)N1CCC[C@H]1C(=O)NCC(N)=O)=C4C)c(C)c3C=C`, the ED50 in experiment [7] worked out at 1.8 µM.

For the compound `C=CC1=C(C)c2cc3[nH]c(cc4nc(cc5[nH]c(cc1n2)c(C)c5CCC(=O)O)C(CCC(=O)NCCCC[C@@H](NC(=O)[C@H](Cc1ccc(O)cc1)NC(=O)[C@H](CO)NC(=O)[C@H](Cc1c[nH]c2ccccc12)NC(=O)[C@H](Cc1c[nH]cn1)NC(=O)[C@@H]1CCC(=O)N1)C(=O)N[C@@H](CC(C)C)C(=O)N[C@@H](CCCN=C(N)N)C(=O)N1CCC[C@H]1C(=O)NCC(N)=O)=C4C)c(C)c3C=C`, the Activity came to 2.9 ng/mL in experiment [1]; 0.88 ng/mL in experiment [2]; 11.57 ng/mL in experiment [3]; 8.1 ng/mL in experiment [4]; 0.53 ng/mL in experiment [5]; 10.64 ng/mL in experiment [6].
